Results from ChEMBL document CHEMBL4689842, “EUbOPEN Chemogenomics Library wave 1” (2021).
“And” between values parts separate entries of the source, which are not always exact repeats. Equal entries are not always repeated.

Test system: U2OS
Experiment: Multiplex assay against U2OS
Format: toxicity, cell-based
Details: human, 1 µM, compound concentration 1 uM
Procedure, shortened: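 Hoechst33342, BioTracker Green Microtubule Cytoskeleton Dye, MitoTracker Red and Annexin V Alexa Fluor 680 were added to live cells at seeding, and imaging on a CQ1 microscope at 37°C and 5% CO2 followed compound addition. Gating by CellPathfinder machine learning separated cells into Hoechst high-intensity objects or normal cells, then normal cells into healthy, pyknosed or fragmented nuclei, then pyknosed cells into mitotic or apoptotic. Per cents of healthy-nucleus cells are reported for the tubulin, mitochondrial-mass and membrane-permeability phenotypes.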

Compound: CN1CCN(Cc2cc(NC(=O)c3ccc4c(c3)CN(c3ccccc3)CC4)cc(C(F)(F)F)c2)CC1
- Population Apoptotic (%) (12 h, replicate 1): 35% and 75%
- Population Healthy Nuclei (%) (12 h, replicate 1): 63% and 89%
- Population Hoechst High Intensity Objects (%) (12 h, replicate 1): 2%
- Population Membrane Permeable-Phenotype (%) (12 h, replicate 1): 28% and 46%
- Population Mitotic Cells (%) (12 h, replicate 1): 64% and 25%
- Population Normal (%) (12 h, replicate 1): 97%
- Population Tubulin-Different-Phenotype (%) (12 h, replicate 1): 98% and 42%
- Total Cell Count (12 h, replicate 1): 228 and 171
- Population Fragmented Nuclei (%) (12 h, replicate 2): 28% and 15%
- Population Healthy Nuclei (%) (12 h, replicate 2): 52% and 80%
- Population Hoechst High Intensity Objects (%) (12 h, replicate 2): 5% and 15%
- Population Membrane Permeable-Phenotype (%) (12 h, replicate 2): 47% and 37%
- Population Mitotic Cells (%) (12 h, replicate 2): 65% and 100%
- Population Normal (%) (12 h, replicate 2): 94% and 84%
- Population Pyknosed Nuclei (%) (12 h, replicate 2): 19%
- Population Tubulin-Different-Phenotype (%) (12 h, replicate 2): 100% and 48%
- Total Cell Count (12 h, replicate 2): 128 and 83
- Population Apoptotic (%) (24 h, replicate 1): 39% and 22%
- Population Fragmented Nuclei (%) (24 h, replicate 1): 14% and 7%
- Population Healthy Nuclei (%) (24 h, replicate 1): 46% and 88%
- Population Hoechst High Intensity Objects (%) (24 h, replicate 1): 10% and 3%
- Population Membrane Permeable-Phenotype (%) (24 h, replicate 1): 33% and 28%
- Population Mitotic Cells (%) (24 h, replicate 1): 60% and 77%
- Population Normal (%) (24 h, replicate 1): 89% and 96%
- Total Cell Count (24 h, replicate 1): 255 and 239
- Population Fragmented Nuclei (%) (24 h, replicate 2): 19% and 9%
- Population Healthy Nuclei (%) (24 h, replicate 2): 45% and 80%
- Population Hoechst High Intensity Objects (%) (24 h, replicate 2): 13% and 11%
- Population Membrane Permeable-Phenotype (%) (24 h, replicate 2): 36% and 35%
- Population Mitotic Cells (%) (24 h, replicate 2): 44% and 87%
- Population Normal (%) (24 h, replicate 2): 86% and 88%
- Total Cell Count (24 h, replicate 2): 144 and 92
